Experimental data taken from ChEMBL document CHEMBL1154054, “Novel 4-(morpholin-4-yl)-N'-(arylidene)benzohydrazides: synthesis, antimycobacterial activity and QSAR investigations” (Eur J Med Chem, 2009).

Columns and labels:
Format in all cases: functional
[1] = system: Mycobacterium tuberculosis; assay: Antimycobacterial activity against multidrug resistant Mycobacterium tuberculosis at 0.05 ug/ml after 72 hrs by LRP assay
In short: (§1)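 Luciferase reporter phage assay on M. tuberculosis (H37Rv, or clinical isolates resistant to S, H, R and E). Each sample had two drug-free controls and four drug concentrations, incubated 72 h at 37 °C. High-titer phAE129 phage plus 0.1 M CaCl₂ was added, then 4 h at 37 °C. Equal volume D-luciferin (0.3 mM, pH 4.5 citrate) was added; RLU integrated 10 s, duplicate mean; % RLU reduction vs control.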

[2] = system: Mycobacterium tuberculosis; assay: Antimycobacterial activity against multidrug resistant Mycobacterium tuberculosis at 0.5 ug/ml after 72 hrs by LRP assay; in short: as §1
[3] = system: Mycobacterium tuberculosis; assay: Antimycobacterial activity against multidrug resistant Mycobacterium tuberculosis at 5 ug/ml after 72 hrs by LRP assay; in short: as §1
[4] = system: Mycobacterium tuberculosis; assay: Antimycobacterial activity against multidrug resistant Mycobacterium tuberculosis at 10 ug/ml after 72 hrs by LRP assay; in short: as §1

Cc1ccc(/C=N/NC(=O)c2ccc(N3CCOCC3)cc2)cc1 was tested, and the Activity [1] was 48.49%, the Activity [2] was 87.24% and the Activity [3] was 90.83%. The Activity [4] was 91.37%.

Work on COc1cc(/C=N/NC(=O)c2ccc(N3CCOCC3)cc2)cc(OC)c1OC yielded an Activity [1] of 35.83%, an Activity [2] of 96.88% and an Activity [3] of 90.29%. The Activity [4] was 90.24%.

O=C(N/N=C1\C=CCO1)c1ccc(N2CCOCC2)cc1 was tested, and the Activity [1] was 58.54%, the Activity [2] was 86.92% and the Activity [3] was 92.52%. The Activity [4] was 93.72%.

Work on O=C(N/N=C/c1ccc(F)cc1)c1ccc(N2CCOCC2)cc1 yielded an Activity [1] of 83.22%, an Activity [2] of 86.33% and an Activity [3] of 93.28%. For the same compound, the Activity [4] was 95.09%.

In the case of O=C(N/N=C/c1ccc(O)cc1)c1ccc(N2CCOCC2)cc1, the Activity [1] is reported as 43.92%, the Activity [2] is reported as 73.58% and the Activity [3] is reported as 88.08%. For the same compound, the Activity [4] was 88.45%.

Work on COc1ccc(/C=N/NC(=O)c2ccc(N3CCOCC3)cc2)cc1 yielded an Activity [1] of 56.53%, an Activity [2] of 82.97% and an Activity [3] of 89.33%. For the same compound, the Activity [4] was 90.36%.

For O=C(N/N=C/c1cccc([N+](=O)[O-])c1)c1ccc(N2CCOCC2)cc1, the Activity [1] was 29.92%, the Activity [2] was 87.17% and the Activity [3] was 90.07%. The Activity [4] was 88.86%.

O=C(N/N=C/c1ccc(Cl)cc1)c1ccc(N2CCOCC2)cc1 showed an Activity [1] of 67.15%, an Activity [2] of 89.91% and an Activity [3] of 91.19%. For the same compound, the Activity [4] was 94.29%.

O=C(N/N=C\C=C\c1ccccc1)c1ccc(N2CCOCC2)cc1 was tested, and the Activity [1] was 55.7%, the Activity [2] was 85.67% and the Activity [3] was 91.61%. The Activity [4] was 92.1%.

With CN(C)c1ccc(/C=N/NC(=O)c2ccc(N3CCOCC3)cc2)cc1 the Activity [1] was 48.14%, the Activity [2] was 90.72% and the Activity [3] was 93.18%. For the same compound, the Activity [4] was 95.02%.

NNC(=O)c1ccncc1 [ISONIAZID] showed an Activity [1] of 84.37%, an Activity [2] of 89.6% and an Activity [3] of 95.85%. It also gave an Activity [4] of 94.7%.
